Screening results (PubChem BioAssay)
pPAFAH FP inh: inhibitors of human plasma PAF acetylhydrolase (pPAFAH). actives 1.5% (n = 330,000). recombinant pPAFAH, FP-rhodamine probe fluorescence polarization. inhibition, % at 3.39 µM. Q13093;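 active = inhibition above the mean inhibition across the screen plus 3 SD, cut at about 25% in these data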;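 note: inhibitors block binding of the rhodamine activity-based probe so polarization drops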
PAFAH2 FP inh: inhibitors of human PAFAH2. inhibition, % at 3.39 µM. actives 0.99% (n = 340,000). AID 492956. recombinant PAFAH2, FP-rhodamine activity probe, fluorescence polarization;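 active = inhibition above the mean over all tested compounds plus 3 SD, cut at about 30% in these data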;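 note: inhibitors block probe labeling of enzyme so polarization drops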
PAFAH1B2 FP inh: PAFAH1B2 (human) inhibition. recombinant PAFAH1B2, FP-rhodamine activity probe, fluorescence polarization. actives 1.2% (n = 340,000). inhibition, % at 3.39 µM;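 active = inhibition above the mean of all tested compounds plus 3 SD, cut at about 24% in these data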
Target sequence (P68402 whole entry, looked up): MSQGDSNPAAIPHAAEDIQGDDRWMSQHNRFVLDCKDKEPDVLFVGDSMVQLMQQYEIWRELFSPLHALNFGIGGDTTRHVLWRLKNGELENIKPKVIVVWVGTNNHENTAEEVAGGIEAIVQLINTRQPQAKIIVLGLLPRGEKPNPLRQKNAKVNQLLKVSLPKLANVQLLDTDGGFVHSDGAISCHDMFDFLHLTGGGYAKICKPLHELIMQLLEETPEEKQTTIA
RBBP9 inhibitor: inhibitors of human serine hydrolase RBBP9. inhibition, % at 7.94 µM. actives 0.2% (n = 220,000). O75884. recombinant RBBP9, FP-Rh probe fluorescence polarization;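 active = inhibition above the campaign mean of all tested compounds plus 3 SD, cut at about 14% in these data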
Target sequence (O75884 whole entry, looked up): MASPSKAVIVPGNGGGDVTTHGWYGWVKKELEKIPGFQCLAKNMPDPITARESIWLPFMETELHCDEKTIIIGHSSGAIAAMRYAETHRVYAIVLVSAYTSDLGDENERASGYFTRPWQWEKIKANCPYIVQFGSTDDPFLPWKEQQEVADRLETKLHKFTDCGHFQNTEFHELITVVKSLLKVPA
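Controls: DMSO-treated enzyme wells and wells lacking RBBP9 | Material: RBBP9 protein | Technique: Fluorescence polarization | Replication: Single well per compound, no replicates | Buffer or medium: Tris-NaCl-Pluronic buffer, pH 8.0 | Timing: 30 min compound preincubation, 45 min probe labeling, 25 °C | Read-out basis: Percent inhibition from mP, scaled between DMSO and no-protein wells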
PAFAH1B3 FP inh: PAFAH1B3 (human) inhibition. Q15102. recombinant PAFAH1B3, FP-rhodamine probe, fluorescence polarization. inhibition, % at 3.39 µM. actives 0.28% (n = 340,000);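 active = inhibition above the screen-wide average of all tested compounds plus 3 SD, cut at about 25% in these data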
Of the large screens only hits and unclear results are named; the others gave an inactive call. The list is not random: actives were taken first. Their share in the collection is about 2.7%.

Cc1cc(C(=O)OCC(=O)Nc2sc3c(c2C#N)CCC(C)C3)c2ccccc2n1 (stereo unspecified)	pPAFAH FP inh 25
CC1CCCN(C(=O)C2CCN(CC3CC=CCC3)CC2)C1 (stereo unspecified)	none
CC(=O)n1cc([C@H]2C=C(C(=O)N3CCN(Cc4ccccc4)CC3)O[C@@H](OCc3ccc(CO)cc3)C2)c2ccccc21	none
CCC(=O)N1N=C(c2ccc(NS(=O)(=O)c3ccccc3)cc2)CC1c1ccco1 (stereo unspecified)	none (no result: RBBP9 inhibitor)
CCC(=O)NC(c1cccs1)c1cc([N+](=O)[O-])c2cccnc2c1O (stereo unspecified)	none
C=CCSc1nc(=O)n2ccc(C)cc2n1	pPAFAH FP inh 27
N#C/C(=C(/O)CSc1ccccn1)c1nc2ccccc2s1	none
O=C(Nc1nccs1)c1nc[nH]c1C(=O)NCc1ccccc1	none (no result: RBBP9 inhibitor)
Cc1ccc(SCC(=O)OC(C)C(=O)NCc2ccccc2)cc1C (stereo unspecified)	pPAFAH FP inh 34 (no result: RBBP9 inhibitor)
Cc1ccc(S(=O)(=O)Oc2cccc([N+](=O)[O-])c2)cc1	PAFAH1B2 FP inh 25 (no result: pPAFAH FP inh, RBBP9 inhibitor)
CSc1nc(NCCOCCO)c2sc3nc(-c4ccco4)c4c(c3c2n1)CCC4	pPAFAH FP inh 29
O=Cc1ccc(N2N=C(c3ccccc3)CC2c2ccccc2)cc1 (stereo unspecified)	pPAFAH FP inh 30 (no result: RBBP9 inhibitor)
O=C(CN1C(=O)c2ccccc2C1=O)NC1CCC(O)CC1 (stereo unspecified)	none (no result: RBBP9 inhibitor)
O=C(C1CCC(CNS(=O)(=O)c2cccs2)CC1)N1CCN(c2ccc(Cl)cc2)CC1 (stereo unspecified)	none (no result: RBBP9 inhibitor)
CC(C)(C)OC(=O)C[C@@H]1C/C=C\C[C@@H](CC(=O)NCCO)C(=O)NC[C@@H](c2ccccc2)OC1=O	none (no result: RBBP9 inhibitor)
O=S(=O)(Nc1ncccn1)c1ccc(NC(=S)NCCc2ccc(Cl)cc2)cc1	PAFAH1B2 FP inh 44
CC1(OC(=O)CCc2ccccc2)C(=O)C=C2C=C(c3ccc(C#N)cc3)N(Cc3ccco3)C=C2C1=O (stereo unspecified)	pPAFAH FP inh 33 (no result: RBBP9 inhibitor)
Cc1ccc(C(=O)Oc2oc(-c3ccccc3)nc2C=Nc2ccc(N(C)C)cc2)cc1	none
Cc1ccc(Nc2ncc3c(n2)CC(C)CC3=O)c(C)c1 (stereo unspecified)	none
CCOC(=O)C1(Cc2ccc(Cl)cc2)CCN(C(C)Cc2ccc(O)c(OC)c2)CC1 (stereo unspecified)	none (no result: RBBP9 inhibitor)
CC(=O)N1CCSc2ccc(S(=O)(=O)Nc3ccc(C)cc3)cc21	pPAFAH FP inh 25 (no result: RBBP9 inhibitor)
COc1ccc(NS(=O)(=O)c2cccc(NC(=O)c3ccc(Cl)nc3)c2)cc1	none
Oc1ccc(/C=N/Nc2nc(-c3cccnc3)nc3ccccc23)c(O)c1	pPAFAH FP inh 25
CC1CCCC(n2c(=S)[nH]c3ccccc3c2=O)C1C (stereo unspecified)	none
CC(C)C(NS(=O)(=O)c1cccc(C(F)(F)F)c1)C(=O)N1CCc2ccccc2C1 (stereo unspecified)	PAFAH1B2 FP inh 26 (no result: RBBP9 inhibitor)
COc1ccccc1NC(=O)C(C)OC(=O)CCCN=C1NS(=O)(=O)c2ccccc21 (stereo unspecified)	none (no result: RBBP9 inhibitor)
COc1ccc2ccccc2c1/C=N/N1C(=O)CSC1=S	none
Cc1ccc(Cc2c(C)nc3nc(SCC(=O)NCCCN4CCCCCC4)nn3c2C)cc1	none (no result: PAFAH2 FP inh, PAFAH1B2 FP inh, RBBP9 inhibitor, PAFAH1B3 FP inh)
COC(=O)c1cc(NS(=O)(=O)c2ccc(N3CCCCCC3)c([N+](=O)[O-])c2)cc(C(=O)OC)c1	PAFAH1B2 FP inh 33
S=C1NCN(Cc2ccco2)CN1	none
CC1=C(C(N)=O)S(=O)(=O)c2ccccc21	none
CC(Sc1nc2c(c(=O)[nH]1)CCCC2)C(=O)Nc1ccccc1C#N (stereo unspecified)	none (no result: RBBP9 inhibitor)
COc1ccc(N(C(=O)c2ccco2)C(C(=O)NC2CCCC2)c2ccccc2)cc1 (stereo unspecified)	pPAFAH FP inh 33.9 (no result: RBBP9 inhibitor)
CCOC(=O)N1CCN(C(=O)c2ccc3c(=O)n(CCC4=CCCCC4)c(=S)[nH]c3c2)CC1	PAFAH1B2 FP inh 25
O=C(Oc1c(Cl)cc(Cl)c2cccnc12)N1CCOCC1	none
O=C(O)c1cccc(Cn2c(Cl)c(/C=N/NC(=O)c3cc4ccccc4cc3O)sc2=O)c1	pPAFAH FP inh 33
CCOc1ccc(S(=O)(=O)N2CN(c3cccc(C(C)=O)c3)c3nc4ccccc4nc32)cc1	none (no result: RBBP9 inhibitor)
CC1(C)C=Cc2c(c3c(c4c(=O)c(-c5ccc(O)cc5)coc24)OC(C)(C)CC3)O1	pPAFAH FP inh 26
O=C(O)CC/C(=N\Nc1ccccc1[N+](=O)[O-])c1cccs1	none (no result: RBBP9 inhibitor)
O=C(Cn1ccc([N+](=O)[O-])n1)N1CCCCC1	none
CC(C)(C)c1ccc(S(=O)(=O)/N=C2\C=C(NS(=O)(=O)c3ccccc3)C(=O)c3ccccc32)cc1	PAFAH1B2 FP inh 41 (no result: RBBP9 inhibitor)
